Consider two compounds from ChEMBL document CHEMBL1122773 (1984).

Each structure is given as a SMILES string. Values after ≈ are worked out from the molar mass of the structure shown.

Holding throughout (assay type): functional
The test system of assay [1] is Mus musculus. The assay can be described thus: In vivo antibacterial activity against Escherichia coli (UC no 311) infected mice after sc administration. Summed up: (§1)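 Fresh drug solutions were given subcutaneously (0.2 mL) or by oral intubation (0.5 mL), per line. Dosing was immediately after infection, then daily for 4 consecutive days, with 3 further days of observation. CD50 was calculated by Spearman-Karber.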

Assay [2] deals with Mus musculus. The assay can be described thus: In vivo antibacterial activity against Plasmodium berghei infected mice (Mus musculus) after subcutaneous administration.
The subject of assay [3] is Mus musculus. Briefly: In vivo antibacterial activity against Streptococcus pyogenes(UC 152) infected mice after oral administration. Summed up:
as §1

Assay [4] concerns Mus musculus. The assay can be described thus: (§2) In vivo antibacterial activity against Proteus vulgaris(UC 347) infected mice after oral administration. In short, it runs like this:
as §1

Assay [5] relates to Streptococcus pyogenes. Briefly: In vivo antibacterial activity against Streptococcus pyogenes (UC no 152) infected mice after sc administration (value in parenthesis is 95% confidence interval). Summed up: as §1
For assay [6], the system named is Clostridioides difficile. The assay can be described thus: In vitro antibacterial activity against the anaerobic Clostridium difficile (Strain UC no.6858). Summed up:
(§3)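 Agar dilution with serial twofold drug dilutions in Schaedler broth mixed into molten Wilkens-Chalgren agar. Strains grown 48 h on Schaedler agar, suspended to 0.5 McFarland, and 0.001 mL spotted by replicator. All steps done anaerobically. Incubation 48 h at 37 °C. MIC is the least drug inhibiting growth; a faint film or fewer than three colonies scored negative.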

The subject of another assay is Plasmodium berghei. Briefly: In vivo activity against Plasmodium berghei in mice (Mus musculus) after subcutaneous dose (95% confidence interval).
The test system of a further assay is Fusobacterium nucleatum. Briefly: In vitro antibacterial activity against the anaerobic Fusobacterium nucleatum (Strain UC no.6324). Summed up:
as §3

Another assay deals with Clostridium novyi. Briefly: In vitro antibacterial activity against the anaerobic Clostridium novyi B(Strain UC no.6329). Summed up:
as §3

The next assay deals with Streptococcus pneumoniae. Briefly: In vivo antibacterial activity against Streptococcus pneumoniae III (UC no 3213) infected mice after sc administration (value in parenthesis is 95% confidence interval). Summed up:
as §1

The test system of assay [7] is Streptococcus pyogenes. Briefly: In vivo antibacterial activity against Streptococcus pyogenes(UC 152) infected mice after oral administration (value in parenthesis is 95% confidence interval). In short, it runs like this: as §1
Another assay concerns Eubacterium limosum. The assay can be described thus: In vitro antibacterial activity against the anaerobic Eubacterium limosum(Strain UC no.6515). In short, it runs like this: as §3
The next assay deals with Fusobacterium varium. The assay can be described thus: In vitro antibacterial activity against the anaerobic Fusobacterium varium(Strain UC no.6052). Summed up: as §3
In assay [8] the test system is Staphylococcus epidermidis. The assay can be described thus: In vitro antibacterial activity against the aerobic Staphylococcus epidermidis (Strain UC no.719). Summed up: (§4)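 Broth microdilution in brain/heart infusion broth with twofold drug dilutions. Inoculum was a standardized suspension giving 10⁵ viable cells/mL final. Plates were incubated 20 h at 37 °C. MIC (mcg/mL) = lowest concentration with no visible growth.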

Assay [9] deals with Parabacteroides distasonis. Briefly: In vitro antibacterial activity against the anaerobic Bacteroides distasonis (Strain UC no.6518).
Assay [10] deals with Bacteroides fragilis. Briefly: In vivo antibacterial activity against Bacteroides fragilis(UC no 6428) infected mice after sc administration.
The next assay deals with Staphylococcus aureus. Briefly: In vitro antibacterial activity against the aerobic Staphylococcus aureus (Strain UC no.6687). In short, it runs like this: as §4
A further assay deals with Cutibacterium acnes. Briefly: In vitro antibacterial activity against the anaerobic Propionibacterium acnes(Strain UC no.6564). Summed up:
as §3

Another assay deals with Eggerthella lenta. The assay can be described thus: In vitro antibacterial activity against the anaerobic Eubacterium lentum(Strain UC no.6522). Summed up:
as §3

Assay [11] deals with Bacteroides fragilis. The assay can be described thus: In vitro antibacterial activity against the anaerobic Bacteroides fragilis (Strain UC no.6864). Summed up:
as §3

A further assay relates to Proteus vulgaris. Described as §2. In short, it runs like this: as §1
Assay [12] relates to Clostridioides difficile. The assay can be described thus: In vitro antibacterial activity against the anaerobic Clostridium difficile (Strain UC no.6860). In short, it runs like this:
as §3

On to `CCC[C@@H]1C[C@@H](C(=O)N[C@@H]([C@H]2O[C@H](SC)[C@H](O)[C@@H](O)[C@H]2O)[C@H](C)Cl)N(C)C1` [CLINDAMYCIN], for which the CD50 in the assay on Mus musculus [1] was greater than 160 mg/kg; with Mus musculus [2], 53 mg/kg; in the assay on Mus musculus [3], 12.3 mg/kg; in the assay with Mus musculus [4] it was greater than 400 mg/kg.
In the case of `CC[C@@H]1CCN[C@H](C(=O)N[C@@H]([C@H]2O[C@H](SC)[C@H](O)[C@@H](O)[C@H]2O)[C@H](C)Cl)C1` [PIRLIMYCIN], the CD50 in the assay with Streptococcus pyogenes [5] was 0.25 mg/kg; with Plasmodium berghei it was 16 mg/kg; with Streptococcus pneumoniae, 2.7 mg/kg; in the assay on Streptococcus pyogenes [7], 2.9 mg/kg; with Bacteroides fragilis [10] it was less than 6.25 mg/kg; in the assay on Proteus vulgaris it was greater than 400 mg/kg. Moreover, the MIC with Clostridioides difficile [6] came to 3.9 µg/mL (≈ 9.49 µM); with Fusobacterium nucleatum it was 0.06 µg/mL (≈ 0.146 µM); against Clostridium novyi it was 0.12 µg/mL (≈ 0.292 µM); against Eubacterium limosum it was 2 µg/mL (≈ 4.87 µM); in the assay with Fusobacterium varium it was 3.9 µg/mL (≈ 9.49 µM); in [8] it was 0.2 µg/mL (≈ 0.487 µM). Further, the MIC was less than 0.03 µg/mL in assay [9]; 0.2 µg/mL (≈ 0.487 µM) in the assay with Staphylococcus aureus; 0.12 µg/mL (≈ 0.292 µM) against Cutibacterium acnes; 1 µg/mL (≈ 2.43 µM) against Eggerthella lenta; 2 µg/mL (≈ 4.87 µM) against Bacteroides fragilis [11]; 500 µg/mL (≈ 1220 µM) with Clostridioides difficile [12].

The MIC is the least concentration at which growth counts as inhibited. High values mean a need for much substance, low ones inhibition by little substance.
